From ChEMBL document CHEMBL4406875, “Design, synthesis and biological evaluation of amino acids-oleanolic acid conjugates as influenza virus inhibitors” (Bioorg Med Chem, 2019)
Calls of active or inactive are those of the source. The calls are words filed in the database; no cut-off is given here.

Key:
MDCK = test: Cytotoxicity against dog MDCK cells assessed as cell viability measured at 100 uM after 45 hrs by Celltiter-Glo luminescence assay; type: cell-based, Canis lupus familiaris
In short: (§1)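 Viability screen of uninfected MDCK cells at 100 μM compound, read by CellTiter-Glo luminescence with DMSO as negative control; triplicate experiments.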

Influenza A virus [1] = test: Antiviral activity against Influenza A virus A/WSN/33(H1N1) infected in MDCK cells assessed as inhibition of virus-induced cytopathic effect at 100 uM measured after 45 hrs by CellTiter-Glo luminescence assay; type: functional, organism-based; settings: A/WSN/1933(H1N1)
In short: (§2)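 Single-concentration screen at 100 μM in MDCK cells infected with A/WSN/33 under the same conditions: 1% FBS DMEM with 1 μg/mL trypsin, MOI 0.1, 45 h. Cytopathic effect was read by CellTiter-Glo luminescence against a DMSO negative control, from triplicate experiments.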

[2] = Cytotoxicity against dog MDCK cells assessed as cell viability measured after 45 hrs by Celltiter-Glo luminescence assay; type: cell-based, Canis lupus familiaris
In short: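 Non-infected MDCK cells were exposed to compound dilutions and viability was read by CellTiter-Glo luminescence. CC50 is the concentration reducing viability of uninfected cells by 50%, given as the mean of duplicate samples from three independent experiments.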

Influenza A virus H3N2 = test: Antiviral activity against Influenza A virus A/Texas/50/2012(H3N2) infected in MDCK cells inhibition of virus-induced cytopathic effect measured after 45 hrs by CellTiter-Glo luminescence assay; type: functional, organism-based
In short: (§3)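 MDCK cells (5,000/well) were seeded one day before infection. Infection medium was high-glucose DMEM with 1% FBS and trypsin (1 μg/mL). Compounds were added at various concentrations and cells infected at MOI 0.1. After 45 h, viability was read by CellTiter-Glo luminescence. IC50 was taken from dose-response curves, as the mean of duplicate samples from three independent experiments.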

Influenza A virus [3] = test: Antiviral activity against Influenza A virus A/WSN/33(H1N1) infected in MDCK cells assessed as inhibition of virus-induced cytopathic effect at 100 uM measured after 45 hrs by CellTiter-Glo luminescence assay relative to control; type: functional; settings: A/WSN/1933(H1N1); in short: as §2
[4] = molecular target: Hemagglutinin (Influenza A virus) (UniProt B4URE7); test: Inhibition of Influenza A virus HA-mediated chicken erythrocytes aggregation incubated for 30 mins
In short: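 Compound was 2-fold serially diluted in saline from 100 to 1.56 μM and mixed with an equal volume of influenza virus (2 HA units). Chicken red blood cells (1% v/v in saline) were then added. After 30 min at room temperature, erythrocyte aggregation was scored by eye. An anti-HA monoclonal antibody served as positive control.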

Influenza A virus [5] = test: Antiviral activity against Influenza A virus A/WSN/33(H1N1) infected in MDCK cells assessed as inhibition of virus-induced cytopathic effect measured after 45 hrs by CellTiter-Glo luminescence assay; type: functional, organism-based; settings: A/WSN/1933(H1N1); in short: as §3
[6] = Cytotoxicity against dog MDCK cells assessed as cell viability measured at 100 uM after 45 hrs by Celltiter-Glo luminescence assay relative to control; type: cell-based, Canis lupus familiaris; settings: read-out: Activity; in short: as §1

Hemagglutinin (Influenza A virus), sequence (B4URE7 as listed by the source): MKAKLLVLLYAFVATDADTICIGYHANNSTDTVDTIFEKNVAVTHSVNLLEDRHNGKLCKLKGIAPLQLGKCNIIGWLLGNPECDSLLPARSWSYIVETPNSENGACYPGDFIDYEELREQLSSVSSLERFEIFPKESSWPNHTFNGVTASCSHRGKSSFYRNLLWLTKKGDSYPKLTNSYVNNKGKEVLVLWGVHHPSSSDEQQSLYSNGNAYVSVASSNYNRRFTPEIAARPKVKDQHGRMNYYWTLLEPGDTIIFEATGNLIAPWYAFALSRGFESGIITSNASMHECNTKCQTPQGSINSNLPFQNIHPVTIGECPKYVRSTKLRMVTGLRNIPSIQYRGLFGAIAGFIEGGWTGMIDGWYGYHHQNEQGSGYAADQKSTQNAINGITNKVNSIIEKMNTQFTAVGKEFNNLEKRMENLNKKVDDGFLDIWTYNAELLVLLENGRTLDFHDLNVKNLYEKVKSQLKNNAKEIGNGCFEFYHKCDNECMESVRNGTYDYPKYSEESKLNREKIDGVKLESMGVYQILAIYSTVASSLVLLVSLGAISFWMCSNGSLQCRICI

| Compound | Activity (MDCK) | inhibition (Influenza A virus [1]) | other results |
| --- | --- | --- | --- |
| CC[C@H](C)[C@H](NC(=O)[C@]12CCC(C)(C)C[C@H]1C1=CC[C@@H]3[C@@]4(C)CC[C@H](O)C(C)(C)[C@@H]4CC[C@@]3(C)[C@]1(C)CC2)C(=O)O | Toxic | Active | – |
| C[C@@H](O)[C@H](NC(=O)[C@]12CCC(C)(C)C[C@H]1C1=CC[C@@H]3[C@@]4(C)CC[C@H](O)C(C)(C)[C@@H]4CC[C@@]3(C)[C@]1(C)CC2)C(=O)O | Toxic | Active | – |
| COC(=O)[C@H](Cc1c[nH]c2ccccc12)NC(=O)[C@]12CCC(C)(C)C[C@H]1C1=CC[C@@H]3[C@@]4(C)CC[C@H](O)C(C)(C)[C@@H]4CC[C@@]3(C)[C@]1(C)CC2 | Toxic | Active | – |
| COC(=O)[C@H](Cc1ccccc1)NC(=O)[C@]12CCC(C)(C)C[C@H]1C1=CC[C@@H]3[C@@]4(C)CC[C@H](O)C(C)(C)[C@@H]4CC[C@@]3(C)[C@]1(C)CC2 | Toxic | Active | – |
| CC1(C)CC[C@]2(C(=O)N3CCC[C@H]3C(=O)O)CC[C@]3(C)C(=CC[C@@H]4[C@@]5(C)CC[C@H](O)C(C)(C)[C@@H]5CC[C@]43C)[C@@H]2C1 | Toxic | Active | – |
| CC1(C)CC[C@]2(C(=O)N[C@@H](CO)C(=O)O)CC[C@]3(C)C(=CC[C@@H]4[C@@]5(C)CC[C@H](O)C(C)(C)[C@@H]5CC[C@]43C)[C@@H]2C1 | Toxic | Active | – |
| CC1(C)CC[C@]2(C(=O)NCC(=O)O)CC[C@]3(C)C(=CC[C@@H]4[C@@]5(C)CC[C@H](O)C(C)(C)[C@@H]5CC[C@]43C)[C@@H]2C1 | Toxic | Active | – |
| COC(=O)[C@H](Cc1c[nH]cn1)NC(=O)[C@]12CCC(C)(C)C[C@H]1C1=CC[C@@H]3[C@@]4(C)CC[C@H](O)C(C)(C)[C@@H]4CC[C@@]3(C)[C@]1(C)CC2 | Toxic | Active | – |
| CC(C)C[C@H](NC(=O)[C@]12CCC(C)(C)C[C@H]1C1=CC[C@@H]3[C@@]4(C)CC[C@H](O)C(C)(C)[C@@H]4CC[C@@]3(C)[C@]1(C)CC2)C(=O)O | Toxic | Active | – |
| CC1(C)CC[C@]2(C(=O)N[C@@H](CCC(=O)O)C(=O)O)CC[C@]3(C)C(=CC[C@@H]4[C@@]5(C)CC[C@H](O)C(C)(C)[C@@H]5CC[C@]43C)[C@@H]2C1 | Toxic | Active | – |
| CC1(C)CC[C@]2(C(=O)O)CC[C@]3(C)C(=CC[C@@H]4[C@@]5(C)CC[C@H](O)C(C)(C)[C@@H]5CC[C@]43C)[C@@H]2C1 | – | Active | – |
| CCOC(=O)C1=C[C@@H](OC(CC)CC)[C@H](NC(C)=O)[C@@H](N)C1 [OSELTAMIVIR PHOSPHATE] | – | – | CC50 at 45 h [2]: > 100 µM; IC50 (Influenza A virus H3N2): > 100 µM |
| COC(=O)CC[C@H](NC(=O)[C@]12CCC(C)(C)C[C@H]1C1=CC[C@@H]3[C@@]4(C)CC[C@H](O)C(C)(C)[C@@H]4CC[C@@]3(C)[C@]1(C)CC2)C(=O)OC | Toxic | Active | – |
| COC(=O)[C@H](CCSC)NC(=O)[C@]12CCC(C)(C)C[C@H]1C1=CC[C@@H]3[C@@]4(C)CC[C@H](O)C(C)(C)[C@@H]4CC[C@@]3(C)[C@]1(C)CC2 | Toxic | Active | – |
| COC(=O)[C@H](Cc1ccc(O)cc1)NC(=O)[C@]12CCC(C)(C)C[C@H]1C1=CC[C@@H]3[C@@]4(C)CC[C@H](O)C(C)(C)[C@@H]4CC[C@@]3(C)[C@]1(C)CC2 | Toxic | Active | – |
| COC(=O)[C@H](CO)NC(=O)[C@]12CCC(C)(C)C[C@H]1C1=CC[C@@H]3[C@@]4(C)CC[C@H](O)C(C)(C)[C@@H]4CC[C@@]3(C)[C@]1(C)CC2 | Toxic | Active | – |
| COC(=O)[C@H](CC(C)C)NC(=O)[C@]12CCC(C)(C)C[C@H]1C1=CC[C@@H]3[C@@]4(C)CC[C@H](O)C(C)(C)[C@@H]4CC[C@@]3(C)[C@]1(C)CC2 | Toxic | Active | – |

| Compound | Activity (MDCK) | inhibition (Influenza A virus [1]) | other results |
| --- | --- | --- | --- |
| C[C@H](NC(=O)[C@]12CCC(C)(C)C[C@H]1C1=CC[C@@H]3[C@@]4(C)CC[C@H](O)C(C)(C)[C@@H]4CC[C@@]3(C)[C@]1(C)CC2)C(=O)O | Toxic | Active | – |
| CC1(C)CC[C@]2(C(=O)N[C@@H](Cc3c[nH]c4ccccc34)C(=O)O)CC[C@]3(C)C(=CC[C@@H]4[C@@]5(C)CC[C@H](O)C(C)(C)[C@@H]5CC[C@]43C)[C@@H]2C1 | Toxic | Active | – |
| COC(=O)[C@@H]1CCCN1C(=O)[C@]12CCC(C)(C)C[C@H]1C1=CC[C@@H]3[C@@]4(C)CC[C@H](O)C(C)(C)[C@@H]4CC[C@@]3(C)[C@]1(C)CC2 | Toxic | Active | – |
| COC(=O)[C@@H](NC(=O)[C@]12CCC(C)(C)C[C@H]1C1=CC[C@@H]3[C@@]4(C)CC[C@H](O)C(C)(C)[C@@H]4CC[C@@]3(C)[C@]1(C)CC2)C(C)C | Toxic | Active | – |
| CC(C)[C@H](NC(=O)[C@]12CCC(C)(C)C[C@H]1C1=CC[C@@H]3[C@@]4(C)CC[C@H](O)C(C)(C)[C@@H]4CC[C@@]3(C)[C@]1(C)CC2)C(=O)O | Toxic | Active | – |
| COC(=O)CNC(=O)[C@]12CCC(C)(C)C[C@H]1C1=CC[C@@H]3[C@@]4(C)CC[C@H](O)C(C)(C)[C@@H]4CC[C@@]3(C)[C@]1(C)CC2 | Toxic | Active | – |
| CC1(C)CC[C@]2(C(=O)N[C@@H](Cc3ccc(O)cc3)C(=O)O)CC[C@]3(C)C(=CC[C@@H]4[C@@]5(C)CC[C@H](O)C(C)(C)[C@@H]5CC[C@]43C)[C@@H]2C1 | Toxic | Active | – |
| CC[C@H](C)[C@H](NC(=O)[C@]12CCC(C)(C)C[C@H]1C1=CC[C@@H]3[C@@]4(C)CC[C@H](O)C(C)(C)[C@@H]4CC[C@@]3(C)[C@]1(C)CC2)C(=O)OC | Toxic | Active | – |
| CC1(C)CC[C@]2(C(=O)N[C@@H](Cc3ccccc3)C(=O)O)CC[C@]3(C)C(=CC[C@@H]4[C@@]5(C)CC[C@H](O)C(C)(C)[C@@H]5CC[C@]43C)[C@@H]2C1 | Toxic | Active | – |
| CC1(C)CC[C@]2(C(=O)N[C@@H](Cc3c[nH]cn3)C(=O)O)CC[C@]3(C)C(=CC[C@@H]4[C@@]5(C)CC[C@H](O)C(C)(C)[C@@H]5CC[C@]43C)[C@@H]2C1 | Toxic | Active | – |
| CC1(C)CC[C@]2(C(=O)N[C@@H](CC(=O)O)C(=O)O)CC[C@]3(C)C(=CC[C@@H]4[C@@]5(C)CC[C@H](O)C(C)(C)[C@@H]5CC[C@]43C)[C@@H]2C1 | Toxic | Active | – |
| CC1(C)CC[C@]2(C(=O)N[C@@H](CCCNC(=N)N)C(=O)O)CC[C@]3(C)C(=CC[C@@H]4[C@@]5(C)CC[C@H](O)C(C)(C)[C@@H]5CC[C@]43C)[C@@H]2C1 | Toxic | Active | inhibition at 100 µM (Influenza A virus [3]): 75%; CC50 at 45 h [2]: > 100 µM; inhibition [4]: Dose-dependent effect; IC50 (Influenza A virus H3N2): 14.1 µM; IC50 (Influenza A virus [5]): 6.64 µM; viability at 45 h, 100 µM [6]: 75% |
| COC(=O)[C@H](C)NC(=O)[C@]12CCC(C)(C)C[C@H]1C1=CC[C@@H]3[C@@]4(C)CC[C@H](O)C(C)(C)[C@@H]4CC[C@@]3(C)[C@]1(C)CC2 | Toxic | Active | – |
| COC(=O)[C@H](CCCNC(=N)N)NC(=O)[C@]12CCC(C)(C)C[C@H]1C1=CC[C@@H]3[C@@]4(C)CC[C@H](O)C(C)(C)[C@@H]4CC[C@@]3(C)[C@]1(C)CC2 | Toxic | Active | – |
| COC(=O)C[C@H](NC(=O)[C@]12CCC(C)(C)C[C@H]1C1=CC[C@@H]3[C@@]4(C)CC[C@H](O)C(C)(C)[C@@H]4CC[C@@]3(C)[C@]1(C)CC2)C(=O)OC | Toxic | Active | – |
| COC(=O)[C@@H](NC(=O)[C@]12CCC(C)(C)C[C@H]1C1=CC[C@@H]3[C@@]4(C)CC[C@H](O)C(C)(C)[C@@H]4CC[C@@]3(C)[C@]1(C)CC2)[C@@H](C)O | Toxic | Active | – |
| CSCC[C@H](NC(=O)[C@]12CCC(C)(C)C[C@H]1C1=CC[C@@H]3[C@@]4(C)CC[C@H](O)C(C)(C)[C@@H]4CC[C@@]3(C)[C@]1(C)CC2)C(=O)O | Toxic | Active | – |
